The record followed here is ChEMBL document CHEMBL1131300, “Synthesis and calcium channel-modulating effects of alkyl (or cycloalkyl) 1,4-dihydro-2,6-dimethyl-3-nitro-4-pyridyl-5-pyridinecarboxylate racemates and enantiomers” (J Med Chem, 1998).

In general, IC50 refers to the concentration that inhibits the measured activity by half. A low value points to greater potency in that assay.

The first experiment is filed under the species Cavia porcellus. The experiment can be described thus: Calcium channel agonist activity causing a 50% increase in maximum contractile response on guinea pig left atrium; 'c' means Weak agonist. It counts as functional, Cardiac atrium.
Settings: not given; call rule not given here
Summed up:
(§1)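 Guinea pig left atrium (GPLA) preparation exposed to increasing test compound concentrations. […] Number of experiments varies per compound. For weak responders, percent increase in contractile force recorded at individual concentrations.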
As to `CC1=NC(C)=C([N+](=O)[O-])C(c2ccccn2)/C1=C(\O)OC1CCCCC1` (single isomer, unassigned; (-)), the EC50 entry is reported as “Partial agonist”.

A further experiment is filed under the species Cavia porcellus. Briefly: Compound was tested for calcium channel agonistic activity, causing a 50% increase of the maximum contractile response on guinea pig left atrium.
Settings: not given
The experiment is classed as functional, Cardiac atrium. Summed up:
as §1
`CC1=NC(C)=C([N+](=O)[O-])C(c2ccccn2)/C1=C(\O)OC1CCCCC1` (single isomer, unassigned; (+)): the EC50 is 8.45 µM.

In the case of `CC1=NC(C)=C([N+](=O)[O-])C(c2ccccn2)/C1=C(\O)OC1CCCCC1` (stereo in doubt; 14a), the EC50 is 3.7 µM.

The same experiment, now with this note: Cavia porcellus, Cardiac atrium.
On to `CC1=NC(C)=C([N+](=O)[O-])C(c2cccnc2)/C1=C(\O)OC1CCCCC1` (configuration not stated), for which the EC50 is 2.76 µM.

`CC1=NC(C)=C([N+](=O)[O-])C(c2ccncc2)/C1=C(\O)OC1CCCCC1` (configuration not stated): the EC50 came out at 4.94 µM.

For `CCO/C(O)=C1\C(C)=NC(C)=C([N+](=O)[O-])C1c1ccncc1` (configuration not stated), the EC50 is 6.46 µM.

For `COCCO/C(O)=C1\C(C)=NC(C)=C([N+](=O)[O-])C1c1cccnc1` (configuration not stated), the EC50 was determined as 49.4 µM.

Take `CC1=NC(C)=C([N+](=O)[O-])C(c2cccnc2)/C1=C(\O)OC(C)(C)C` (configuration not stated): the EC50 turned out to be 14.6 µM.

For the molecule `CO/C(O)=C1\C(C)=NC(C)=C([N+](=O)[O-])C1c1ccncc1` (configuration not stated), the EC50 was determined as 48.5 µM.

For the molecule `CC1=NC(C)=C([N+](=O)[O-])C(c2ccccn2)/C1=C(\O)OCC(C)C` (configuration not stated), the EC50 was determined as 9.1 µM.

As to `COCCO/C(O)=C1\C(C)=NC(C)=C([N+](=O)[O-])C1c1ccncc1` (configuration not stated), the EC50 was found to be 37.7 µM.

As to `CC1=NC(C)=C([N+](=O)[O-])C(c2ccncc2)/C1=C(\O)OC1CCCC1` (configuration not stated), the EC50 came out at 4.25 µM.

`CC1=NC(C)=C([N+](=O)[O-])C(c2cccnc2)/C1=C(\O)OCC(C)C` (configuration not stated): the EC50 turned out to be 1.74 µM.

For the molecule `CC1=NC(C)=C([N+](=O)[O-])C(c2ccccn2)/C1=C(\O)OC(C)(C)C` (configuration not stated), the EC50 turned out to be 1810 µM.

On to `COCCO/C(O)=C1\C(C)=NC(C)=C([N+](=O)[O-])C1c1ccccn1` (configuration not stated), for which the EC50 was determined as 9.7 µM.

With `CC1=NC(C)=C([N+](=O)[O-])C(c2ccncc2)/C1=C(\O)OCC(C)C` (configuration not stated), the EC50 worked out at 8.51 µM.

In the case of `CC1=NC(C)=C([N+](=O)[O-])C(c2ccccn2)/C1=C(\O)OC1CCCC1` (configuration not stated), the EC50 is 19.8 µM.

Consider `CCO/C(O)=C1\C(C)=NC(C)=C([N+](=O)[O-])C1c1cccnc1` (configuration not stated), for which the EC50 amounted to 8.84 µM.

Turning to `CO/C(O)=C1\C(C)=NC(C)=C([N+](=O)[O-])C1c1cccnc1` (configuration not stated), the EC50 stood at 70 µM.

For `CC1=NC(C)=C([N+](=O)[O-])C(c2cccnc2)/C1=C(\O)OC1CCCC1` (configuration not stated), the EC50 was determined as 3.28 µM.

In the case of `CCO/C(O)=C1\C(C)=NC(C)=C([N+](=O)[O-])C1c1ccccn1` (configuration not stated), the EC50 stood at 22.8 µM.

For `CC1=NC(C)=C([N+](=O)[O-])C(c2ccncc2)/C1=C(\O)OC(C)(C)C` (configuration not stated), the EC50 is 2.82 µM.

The species named for a further experiment is Cavia porcellus. The experiment can be described thus: Inhibition of carbachol-induced tonic contractile response in guinea pig ileal longitudinal smooth muscle. The experiment is classed as functional.
Settings: not given
The procedure, abridged:
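Guinea pig ileal longitudinal smooth muscle contracted by the muscarinic agonist carbachol (1.6 × 10⁻⁷ M). Slow, Ca²⁺-dependent tonic component measured. […] Reported ± SEM, n = 3.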
In turn, `CC1=NC(C)=C([N+](=O)[O-])C(c2ccccn2)/C1=C(\O)OC1CCCCC1` (single isomer, unassigned; (+)) showed an IC50 of 5.27 µM.

As to `CC1=NC(C)=C([N+](=O)[O-])C(c2ccccn2)/C1=C(\O)OC1CCCCC1` (single isomer, unassigned; (-)), it took 0.0748 µM to reach half-maximal inhibition (IC50).

`CC1=NC(C)=C([N+](=O)[O-])C(c2ccccn2)/C1=C(\O)OC1CCCCC1` (stereo in doubt; 14a) came in with an IC50 of 0.842 µM.

The experiment is the same for the next values; noted with them: Cavia porcellus.
For the molecule `CC1=NC(C)=C([N+](=O)[O-])C(c2ccccn2)/C1=C(\O)OCC(C)C` (configuration not stated), half-maximal inhibition (IC50) was put at 2.61 µM.

For `CC1=NC(C)=C([N+](=O)[O-])C(c2ccccn2)/C1=C(\O)OC(C)(C)C` (configuration not stated), the IC50 worked out at 1.93 µM.

In turn, `COCCO/C(O)=C1\C(C)=NC(C)=C([N+](=O)[O-])C1c1ccccn1` (configuration not stated) returned an IC50 of 94.7 µM. This IC50 is about 49-fold higher than that of the molecule before.

In turn, `CO/C(O)=C1\C(C)=NC(C)=C([N+](=O)[O-])C1c1ccccn1` (configuration not stated) returned an IC50 of 212 µM. This IC50 lies about 2.2-fold higher than the previous one.

`CC1=NC(C)=C([N+](=O)[O-])C(c2ccccn2)/C1=C(\O)OC1CCCC1` (configuration not stated) gave an IC50 of 0.45 µM. This IC50 is about 470-fold lower than that of the molecule before.

As for `CCO/C(O)=C1\C(C)=NC(C)=C([N+](=O)[O-])C1c1ccccn1` (configuration not stated), the IC50 turned out to be 5 µM.

The species entered for another experiment is Cavia porcellus. Briefly: Calcium channel agonist activity causing a 50% increase in maximum contractile response on guinea pig left atrium; No effect. It counts as functional, Cardiac atrium.
Settings: not given
The procedure, abridged:
as §1
Take `CO/C(O)=C1\C(C)=NC(C)=C([N+](=O)[O-])C1c1ccccn1` (configuration not stated): the EC50 entry is listed as “Not Active”.
